We go through 48 sequences from the EternaBench riboswitch data.

The subject of the data set is MS2 coat protein. The experiment in a line: apparent Kd, MS2 coat protein; higher = weaker binding; RNA-MaP array; FMN 200 µM where present. A digest of the protocol: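 Designs were transcribed by stalled E. coli RNA polymerase on Illumina sequencing-chip clusters. They were titrated with SNAP-549-labelled MS2 coat protein from 0.7 or 1.5 nM, doubling to 3 µM, in 100 mM Tris-HCl pH 7.5, 80 mM KCl, 4 mM MgCl2, BSA, DTT, yeast tRNA and Tween-20, without and then with constant ligand. The apparent Kd is the median of filtered per-cluster fits after normalisation of green signal to red-channel RNA signal and control-cluster median Fmax.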

Setting [1] is: designed as: OFF switch for flavin mononucleotide, no ligand.
The mark [2] stands for this setting: ligand present: flavin mononucleotide, designed as: OFF switch for flavin mononucleotide.
[3] abbreviates: designed as: ON switch for flavin mononucleotide, no ligand.
Setting [4] is: ligand present: flavin mononucleotide, designed as: ON switch for flavin mononucleotide.

One may read the apparent Kd as a dissociation constant that holds for the conditions of the assay. As for “CUUUUGUGAGGAUAUUCGUAGUAGGGUCAUGGCACUAUUAUGGAGAAGGCACAUGAGGAUCACCCAUGUACCUU”, the “apparent Kd” value is 16.6 nM under setting [1] and 29.3 nM under setting [2].

Consider “AUGGACGUCGUAGGAUAUGUAGGAUUCUCCUACAUGAGGAUCACCCAUGUUGACGUGGAGGACGGACAGAAGGACGGUGUCCAU”, for which the “apparent Kd” value by setting is: under setting [3], 7.22 nM; under setting [4], 4.8 nM.

On to “CCCACGAAAGUCGAACGAUGAUGGAGAAGGACUAUAACAUGACAUGAGGAUCACCCAUGUGCCAAGUAGGAUAUCCAUCAUGGG”, for which the “apparent Kd” value amounted to 5.97 nM under setting [1] and 5.34 nM under setting [2].

In the case of “UAUAAUAUUAUAGGAUAUGGAUACGAUACGUAUCCAGAAGGGUGAUUAUAAUAUAAUCUAUACAUGAGGAUCACCCAUGUUUAU”, the “apparent Kd” value was determined as 228 nM under setting [3] and 98 nM under setting [4].

On to “GGGCUGUCAGGAUAUCUCGGGCUCGGGUAAACUCGGGCUCGGGAGAAGGGACAUGAGGAUCACCCAUGUGGCUC”, for which the “apparent Kd” value runs as follows: under setting [1], 42.1 nM; under setting [2], 51.5 nM.

Turning to “GCGUGUAAUGUAGGAUAUGACACAGGAAACUGGUCAGAAGGACAUGAGGAUCACCCAUGUAAAAUGUUCAAGAAUAACACAUGC”, the “apparent Kd” value is, setting by setting: under setting [1], 22.9 nM; under setting [2], 37.8 nM.

Consider “CCUAUGUGAGGAUAUGUCUGGUCUUCUUUUGUUUUUUACAGACAGAAGGCACAUGAGGAUCACCCAUGUCAGAC”, for which the “apparent Kd” value came out at 16.8 nM under setting [1] and 24.4 nM under setting [2].

Turning to “CCGAAUGUCACAGGAUAUGGUCCGGGCUCGGGACCAGAAGGGUGAUCUCACAUGAGGAUCACCCAUGUGUAGGCGUUAGGCUAC”, the “apparent Kd” value was 36.7 nM under setting [3] and 249 nM under setting [4].

Turning to “CUAUGAGCGAUAGGAUAUACUGAGAUUGAGUGGGUAGAAGGAUCGAUAGUGUAGAAGACAUGAGGAUCACCCAUGUUACGGGUU”, the “apparent Kd” value is, setting by setting: under setting [3], 892 nM; under setting [4], 290 nM.

With “CUCCUCGUGUCGAACAUGAGGAUCACCCAUGUAAUGGGCACCGAGGAUAUCCCGCUGGCGUUAUGGGAGAAGGCGGUGGAUUUA”, the “apparent Kd” value is, setting by setting: under setting [1], 42.6 nM; under setting [2], 40.2 nM.

Regarding “AUGCGACAUGAGGAUCACCCAUGUGAGGAUAUGGCCUGUUUGGCGUGUGCUGGCUCUGUCAGAAGGCGCGUGGG”, the “apparent Kd” value stood at 103 nM under setting [1] and 270 nM under setting [2].

For “AGGUAAGAGUUAAUUGUGACGGUGAGAAGGCAAUAGGUUGUGAUUAACAUGAGGAUCACCCAUGUUGAGGAUAUCACCACCUAC”, the “apparent Kd” value under setting [1] stood at 14.3 nM and the “apparent Kd” value under setting [2] turned out to be 80.8 nM.

Consider “GUCUUCCUAGGAUAUACAUGAGGAUCACCCAUGUACAGUUUCGUCUUGGGAUACUCGCGUAGAAGGAGGUGGUU”, for which the “apparent Kd” value was determined as 33.2 nM under setting [1] and 37.3 nM under setting [2].

With “UUUCUUGAUGUCAGGAUAUCGGGCACAAAAUCUAACGAGAAGGGACAUGAGGAUCACCCAUGUACGUUUUUGGG”, the “apparent Kd” value amounted to 92.9 nM under setting [1] and 249 nM under setting [2].

“UUGCGGUAGGAGAAGGACAGAGGCGGAAACACAAACAUGAGGAUCACCCAUGUAGGAUAUCCUACCUAACGCGGACUCCUCCAG”: the “apparent Kd” value was determined as 6.3 nM under setting [1] and 8.88 nM under setting [2].

On to “UAUAUUAUUAUAGGAUAUGGAUAUGAUGCAUAUCCAGAAGGGUGAUUAUAAUAUAAUCUAUACAUGAGGAUCACCCAUGUUUAU”, for which the “apparent Kd” value under setting [3] is 216 nM and the “apparent Kd” value under setting [4] was determined as 78.5 nM.

“CUAUGCGGAAUAGGAUAUUCAUUCAUGAGGAUAGAAGAAGGGUUACAUGAGGAUCACCCAUGUAUGCACAUGAGGAUCCCUUAG”: the “apparent Kd” value was found to be 247 nM under setting [1] and 260 nM under setting [2].

For “GGAUAGGACAGAGGAUAUACGUGCUAGAGAUACUAGCAAAAUUUCCUCACAUGAGGAUCACCCAUGUAGAAGGCUGUCCUACCG”, the “apparent Kd” value by setting is: under setting [1], 17 nM; under setting [2], 484 nM.

As to “AUAAGCUCGUCAGGAUAUACAACAUUGUGUAAGCAGUGUGGUAUGAUCACAUGAGGAUCACCCAUGUAGAAGGGACGAGCUUAU”, the “apparent Kd” value amounted to 6.9 nM under setting [1] and 44.9 nM under setting [2].

Turning to “UAUGGUUAAGUCAGGAUAUACGUGCAGAUAUCUGAGUAGAAGGGACAUGAGGAUCACCCAUGUAUGGUAGUGUU”, the “apparent Kd” value by setting is: under setting [1], 79.9 nM; under setting [2], 132 nM.

For the sequence “GCUACCAAAGAAGCCAACAUGAGGAUCACCCAUGUAUGUUGGUAGGAUAUCGUAUGCAAAGCAUACGAGAAGGGCUAAGGUAGC”, the “apparent Kd” value came to 98.8 nM under setting [3] and 116 nM under setting [4].

Regarding “UGUAAGAUGCAGAAGGUGUUAGCUAGAGCUACGACAUGAGGAUCACCCAUGUACUAGAAACAGUACAAGGAUAUGCAUCUUACG”, the “apparent Kd” value is, setting by setting: under setting [3], 17.5 nM; under setting [4], 6.57 nM.

Take “ACUAGUUGGUAAGGAUAUCCUACACUGUUCUGACCCGUGCAAGCUACAUGAGGAUCACCCAUGUGGGAGAAGGUGCGUCAACGC”: the “apparent Kd” value runs as follows: under setting [1], 15.3 nM; under setting [2], 15.9 nM.

“UCUACAUAAAUUCAUCAAUACAGAAAGGAUAUGAAAUACAUGAGGAUCACCCAUGUUCAUGGGAAUUAGAAGGUUCAAUUAGCU”: the “apparent Kd” value by setting is: under setting [1], 220 nM; under setting [2], 137 nM.

Regarding “CGAUUGGGAGGAUAUGCGUGGAUAGUUUUAUAUAGUAUGUUACAUGAGGAUCACCCAUGUAGAAGGUUCGGUUG”, the “apparent Kd” value amounted to 56.9 nM under setting [1] and 58.3 nM under setting [2].

As for “GUAGCAAUCGGAGGAUAUUCAUGAAACAUGAGGAUCACCCAUGUUAAUUUGGGAGAAGGCCGAUUGCUACAAGAGCGAAAGCUC”, the “apparent Kd” value runs as follows: under setting [3], 8.14 nM; under setting [4], 5.35 nM.

With “CCUCUACAUGAGGAUCACCCAUGUGAGGAUAUCUCGGAGCAACCACUUAAGGCGCUCCAGAGAAGGCACGUGUA”, the “apparent Kd” value by setting is: under setting [1], 20.6 nM; under setting [2], 28.9 nM.

Turning to “GGUUAAUGCAAGGAUAUGCUAUUAUUUUAUUUUGCAGAAGGUGCAACAUGAGGAUCACCCAUGUUGGAGGGUUU”, the “apparent Kd” value is, setting by setting: under setting [1], 19.8 nM; under setting [2], 26.1 nM.

Consider “GCCGGAGCAGGAUAUCUAAUAUAUCACAUGAGGAUCACCCAUGUCCAGCGAAAGCUGGAGGGAGAAGGGCUCUGGC”, for which the “apparent Kd” value was 164 nM under setting [1] and 44.4 nM under setting [2].

For the sequence “AAUAACAGAGGAUAUACUGUUUUAUGUGUUUGUUAUUUUGAACAUGAGGAUCACCCAUGUAGAAGGCUGAUUAA”, the “apparent Kd” value was determined as 41.2 nM under setting [1] and 38.2 nM under setting [2].

As to “GGUGGACAUGAGGAUCACCCAUGUGAGGAUAUCGGCUGUCUACUCGCUGACGGCUGCUCGAGAAGGCGCAUUGU”, the “apparent Kd” value is, setting by setting: under setting [1], 45.4 nM; under setting [2], 61.5 nM.

On to “AAGAAACAUGAGGAUCACCCAUGUGAGAAUAUGGGAGGAUAUACAAGGACGUAAGUCAAGGUAGAAGGCCUAAGAA”, for which the “apparent Kd” value under setting [3] worked out at 171 nM and the “apparent Kd” value under setting [4] is 29.7 nM.

Turning to “CUAUAGAUAUCAGGAUAUCUAUUUCCUACAUGAGGAUCACCCAUGUAGAGGAUCACCCAUGUAAAGGAGAAGGGAUAUCUAUAG”, the “apparent Kd” value by setting is: under setting [3], 91.3 nM; under setting [4], 20.4 nM.

As for “GUAAGUACGAGAGGAUAUUGACAUGAGGAUCACCCAUGUAUUUGGGAGUGUUCACUGAAUUCUUACGAGAAGGCUUGUACAUAC”, the “apparent Kd” value came to 221 nM under setting [1] and 220 nM under setting [2].

In the case of “UUACUCAUGUAAGGAUAUGCAGCCGAUACGGCUGCAGAAGGUACUAAAAUACAUGAGGAUCACCCAUGUCUUUUUAAUUUAGAC”, the “apparent Kd” value is, setting by setting: under setting [3], 140 nM; under setting [4], 73.7 nM.

As to “CCUUCACAUGAGGAUCACCCAUGUCCUAGUCCGUCAGGAUAUAGCCCGCAUCCGCUGUGGCUAGAAGGGACUGCUG”, the “apparent Kd” value reads like this: under setting [3], 141 nM; under setting [4], 235 nM.

In the case of “ACAACAGGCAGAGGAUAUGACUGGGUAGGAGUAACAUGAGGAUCACCCAUGUUAGAAGGCUGCGUCAAACAGCGAAAGGUACGC”, the “apparent Kd” value under setting [1] was 52.4 nM and the “apparent Kd” value under setting [2] was determined as 91.6 nM.

In the case of “GCGGAGGGUACAGGAUAUCGUCCUUAGUUGGUACGAGAAGGGUAGCGCUGCCACAUGAGGAUCACCCAUGUGCCCAAACUAAAA”, the “apparent Kd” value was determined as 159 nM under setting [3] and 201 nM under setting [4].

Regarding “UUAAUGUGAGGAUAUCAGGUGUGAUAGAGUAAUGGUAAAUCUGAGAAGGCACAUGAGGAUCACCCAUGUUCUUC”, the “apparent Kd” value by setting is: under setting [1], 23 nM; under setting [2], 33.8 nM.

In the case of “GGCGGCGCGGGCCACCGCAGGGCCAGAAGGACAUGAGGAUCACCCAUGUGGCAGGACAGGGCGGUGUAGGAUAUGGCAGGCUCG”, the “apparent Kd” value is 11.9 nM under setting [1] and 43.3 nM under setting [2].

On to “GAUAGGAUGUGAGGAUAUGCUGAGGAUACUUCAGCAGAAGGCACAUGAGGAUCACCCAUGUACACUUAUCAUAAAUACCCUAUC”, for which the “apparent Kd” value reads like this: under setting [1], 13 nM; under setting [2], 17.9 nM.

Regarding “UUUAUGUCAGGAUAUGAUUAGAUCUACUUUUGUAGAUCUAAUCAGAAGGGACAUGAGGAUCACCCAUGUUUUUU”, the “apparent Kd” value by setting is: under setting [1], 44.8 nM; under setting [2], 252 nM.

With “AAGAAGUGAGGAUAUACAUGAACGAAAAAAAAAAAGAGCAUGUAGAAGGCACAUGAGGAUCACCCAUGUCAAAA”, the “apparent Kd” value under setting [1] came out at 28.5 nM and the “apparent Kd” value under setting [2] is 27.3 nM.

Regarding “CAUAAGUCAGAGAAGGCGUACAUGCCCAGACUGUGACGGAUGACGACAUGAGGAUCACCCAUGUACGAGGAUAUCUGAGCAAUC”, the “apparent Kd” value by setting is: under setting [1], 22.9 nM; under setting [2], 168 nM.

With “AAAUAAACUACGAAGAUAUCCUCACAUGAGGAUCACCCAUGUCAGGAUAUUUGUCCUAAAAGGACAGAGAAGGGACAUCGUAGA”, the “apparent Kd” value under setting [1] was found to be 5.15 nM and the “apparent Kd” value under setting [2] stood at 11.4 nM.

Regarding “UGUCGGAGCAGAGGAUAUUACAUGAGGAUCACCCAUGUAUGAACCAAUAACUGGAAACAGCAAUGUAAGAAGGCUGCUCCGACA”, the “apparent Kd” value under setting [1] was found to be 7.6 nM and the “apparent Kd” value under setting [2] came to 42.5 nM.

Take “GCAUCCAAUGUGAGGAUAUACCUCUGGAUACAUAGGUAGAAGGCACAUGAGGAUCACCCAUGUUCCUAGGAUGC”: the “apparent Kd” value is 44.6 nM under setting [1] and 222 nM under setting [2].

For the sequence “AAUAUGUUGCAGAAGGCCAUGGUGUGGUAGUGCCUCAUGACAUGAGGAUCACCCAUGUCUGUGAUGGAGGAUAUGCAAUAUAUU”, the “apparent Kd” value by setting is: under setting [1], 67.2 nM; under setting [2], 152 nM.
